Activity calls are given as the source filed them. The calls are words filed in the database; no cut-off is given here.
Assays:
NCI-H460 = experiment: Cytotoxicity against NCIH460 cells after 48 hrs by XTT assay; format: functional, cell-based, Homo sapiens; conditions: for Activity: Homo sapiens
How it was run: (§1)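 XTT tetrazolium proliferation assay with 48 h compound exposure. IC50 was obtained by nonlinear regression from at least two independent experiments and reported as mean ± standard deviation.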

SF-268 = experiment: Cytotoxicity against SF268 cells after 48 hrs by XTT assay; format: functional, cell-based, Homo sapiens; conditions: for Activity: Homo sapiens; how it was run: as §1
SK-OV-3 = experiment: Cytotoxicity against SKOV3 cells after 48 hrs by XTT assay; format: functional, cell-based, Homo sapiens; conditions: for Activity: Homo sapiens; how it was run: as §1
[1] = (§2) Cytotoxicity against RKOp27 cells after 48 hrs by XTT assay; format: functional, cell-based, Homo sapiens; how it was run: as §1
[2] = Cytotoxicity against KB/HeLa cells after 48 hrs by XTT assay; format: functional, cell-based, Homo sapiens; how it was run: as §1
RKOp27 = experiment: as §2; format: functional, cell-based; conditions: Homo sapiens; how it was run: as §1
[3] = Cytotoxicity against KB/HeLa cells at 3.16 ug/ml after 48 hrs by XTT assay; format: functional; conditions: Homo sapiens
[4] = Cytotoxicity against multidrug resistant LT12 cells by XTT assay; format: functional, Rattus norvegicus; how it was run: as §1
[5] = Cytotoxicity against LT12 cells by XTT assay; format: functional, Rattus norvegicus; how it was run: as §1
P388 [6] = experiment: Cytotoxicity against P388 cells by XTT assay; format: functional, Mus musculus; how it was run: as §1
P388 [7] = experiment: Cytotoxicity against adriamycin-resistant P388 Cells by XTT assay; format: functional, Mus musculus; how it was run: as §1
L1210 [8] = experiment: Cytotoxicity against L1210 cells by XTT assay; format: functional, Mus musculus; how it was run: as §1
L1210 [9] = experiment: Cytotoxicity against vincristine-resistant L1210 cells by XTT assay; format: functional, Mus musculus; how it was run: as §1
U-937 [10] = experiment: (§3) Effect on apoptosis in U937 cells assessed as increase in caspase 3 activation at <=10 uM after 24 hrs; format: functional, cell-based; conditions: Homo sapiens
How it was run: (§4)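 U937 cells were treated for 24 h at up to 10 μM. Caspase 3/7 activity was then measured by cleavage of a DEVD rhodamine-110 substrate.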

[11] = Cell cycle arrest at G2/M phase in KB/HeLa cells after 24 hrs; format: functional, cell-based; conditions: Homo sapiens
How it was run: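 KB/HeLa cells were exposed to several concentrations for 24 h alongside untreated reference cells. They were then stained with propidium iodide and analysed by flow cytometry for cell-cycle phase distribution.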

U-937 [12] = experiment: as §3; format: functional, cell-based; conditions: Homo sapiens; how it was run: as §4; remark: listed apart in the source

| SMILES | IC50 (NCI-H460) | IC50 (SF-268) | IC50 (SK-OV-3) | IC50 [1] | IC50 [2] | Activity (NCI-H460) | Activity (SF-268) | Activity (SK-OV-3) | Activity (RKOp27) | inhibition at 3.16 µg/mL [3] | also measured |
| --- | --- | --- | --- | --- | --- | --- | --- | --- | --- | --- | --- |
| CCOC(=O)CO/N=C1/c2ccncc2C(=O)c2c1ccn2CCN(C)C | > 12 µmol | > 12 µmol | > 12 µmol | > 12 µmol | > 12 µmol | – | – | – | – | – | – |
| CN(C)CCn1cc2c(c1)/C(=N\O)c1ccncc1C2=O | – | – | – | – | – | inactive | inactive | inactive | inactive | < 50% | – |
| CO/N=C1/c2ccncc2C(=O)c2cn(CCN(C)C)cc21 | – | – | – | – | – | inactive | inactive | inactive | inactive | < 50% | – |
| CC(=O)O[C@H]1C(=O)[C@@]2(C)[C@H]([C@H](OC(=O)c3ccccc3)[C@]3(O)C[C@H](OC(=O)[C@H](O)[C@@H](NC(=O)c4ccccc4)c4ccccc4)C(C)=C1C3(C)C)[C@]1(OC(C)=O)CO[C@@H]1C[C@@H]2O [PACLITAXEL] | – | – | – | – | – | – | – | – | – | – | Activity [4]: 0.368 µM; Activity [5]: 0.005 µM; Activity (P388 [6]): 0.038 µM; Activity (P388 [7]): >3.4 µM; Activity (L1210 [8]): 0.052 µM; Activity (L1210 [9]): >3.4 µM |
| CN(C)CCn1ccc2c1C(=O)c1cnccc1/C2=N/OCCO | 0.13 µmol | 1.39 µmol | 0.48 µmol | 0.17 µmol | 0.66 µmol | – | – | – | – | – | Activity (U-937 [10]): Active; Activity [4]: 0.16 µM; Activity [5]: 0.04 µM; Activity (P388 [6]): 0.02 µM; Activity (P388 [7]): 0.5 µM; Activity (L1210 [8]): 0.07 µM; Activity (L1210 [9]): 0.16 µM; Activity [11]: Active; Activity (U-937 [12]): Active |
| CN(C)CCn1ccc2c1C(=O)c1cnccc1/C2=N/O | > 12 µmol | > 12 µmol | > 12 µmol | > 12 µmol | > 12 µmol | – | – | – | – | – | – |
| CN(C)CCO/N=C1/c2ccncc2C(=O)c2c1ccn2CCN(C)C | 0.23 µmol | 1.23 µmol | 0.94 µmol | 0.41 µmol | 0.67 µmol | – | – | – | – | – | Activity (U-937 [10]): Active; Activity [4]: 0.07 µM; Activity [5]: 0.03 µM; Activity (P388 [6]): 0.02 µM; Activity (P388 [7]): 0.4 µM; Activity (L1210 [8]): 0.05 µM; Activity (L1210 [9]): 0.11 µM; Activity [11]: Active; Activity (U-937 [12]): Active |
| COc1cccc2c1C(=O)c1c(O)c3c(c(O)c1C2=O)C[C@@](O)(C(=O)CO)C[C@@H]3O[C@H]1C[C@H](N)[C@H](O)[C@H](C)O1 [DOXORUBICIN] | – | – | – | – | – | – | – | – | – | – | Activity [4]: >3.4 µM; Activity [5]: 0.031 µM; Activity (P388 [6]): 0.52 µM; Activity (P388 [7]): >3.4 µM; Activity (L1210 [8]): 0.221 µM; Activity (L1210 [9]): >3.4 µM |
| CN(C)CCn1cc2c(c1)/C(=N\OCCO)c1ccncc1C2=O | – | – | – | – | – | inactive | inactive | inactive | inactive | < 50% | – |
| CO/N=C1/c2ccncc2C(=O)c2c1ccn2CCN(C)C | 0.79 µmol | 2.43 µmol | 2.24 µmol | 1.16 µmol | 1.21 µmol | – | – | – | – | – | – |
| CCOC(=O)CO/N=C1/c2ccncc2C(=O)c2cn(CCN(C)C)cc21 | – | – | – | – | – | inactive | inactive | inactive | inactive | < 50% | – |
| CN(C)CCO/N=C1/c2ccncc2C(=O)c2cn(CCN(C)C)cc21 | – | – | – | – | – | inactive | inactive | inactive | inactive | < 50% | – |
| CN(C)CCn1ccc2c1C(=O)c1cnccc1C2=O | 3.84 µmol | 4.71 µmol | 13.87 µmol | 2.35 µmol | 11.04 µmol | – | – | – | – | – | – |
| CN(C)CCn1cc2c(c1)C(=O)c1cnccc1C2=O | – | – | Not Active | – | – | inactive | inactive | – | inactive | < 50% | – |

Reference: ChEMBL document CHEMBL1137554, “Synthesis and biological evaluation of novel cytotoxic azanaphthoquinone annelated pyrrolo oximes” (Bioorg Med Chem Lett, 2007)
